Results from ChEMBL document CHEMBL2417469, “Synthesis of novel analogs of 2-pyrazoline obtained from [(7-chloroquinolin-4-yl)amino]chalcones and hydrazine as potential antitumor and antimalarial agents” (Eur J Med Chem, 2013).

How the values were obtained:
Type in all cases: functional
[1] = system: T47D; assay: Cytotoxicity against human T47D cells after 48 hrs by SRB assay
Outline: (§1)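 NCI 60-cell screen. Cells grew 24 h (37 °C, 5% CO2) before compound was added. Compounds were in DMSO and diluted in medium with gentamicin, then tested at five levels (100, 10, 1.0, 0.1, 0.01 µM) with 48 h continuous exposure. Adherent cells were fixed with TCA (10% final) and stained with 0.4% SRB, absorbance read at 515 nm. A time-zero plate was included. LC50 is the concentration giving 50% loss of protein relative to time zero.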

[2] = system: MDA-MB-231; assay: Cytotoxicity against human MDA-MB-231 cells after 48 hrs by SRB assay; conditions: MDA-MB-231, 48 h
Outline: (§2)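 NCI 60-cell-line screen. Cells preincubated 24 h at 37 °C, 5% CO2; time-zero plates TCA-fixed. Compounds dissolved in DMSO and tested at five concentrations (100, 10, 1.0, 0.1, 0.01 µM) for 48 h continuous exposure. Adherent cells fixed with cold TCA (10% final), then SRB stained; absorbance at 515 nm. GI50, TGI and LC50 calculated from growth relative to time-zero and untreated controls.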

[3] = system: COLO 205; assay: Cytotoxicity against human COLO205 cells after 48 hrs by SRB assay; conditions: COLO 205, 48 h; outline: as §2
[4] = system: SF-295; assay: Cytotoxicity against human SF295 cells after 48 hrs by SRB assay; conditions: SF-295, 48 h; outline: as §2
[5] = system: HOP-92; assay: Cytotoxicity against human HOP92 cells after 48 hrs by SRB assay; conditions: HOP-92, 48 h; outline: as §2
[6] = system: UO-31; assay: Cytotoxicity against human UO31 cells after 48 hrs by SRB assay; conditions: UO-31, 48 h; outline: as §1
[7] = system: M14; assay: Cytotoxicity against human M14 cells after 48 hrs by SRB assay; conditions: M14, 48 h; for CC50: read-out: LC50 (the source's name); outline: as §2
[8] = system: RPMI-8226; assay: Cytotoxicity against human RPMI8226 cells after 48 hrs by SRB assay; conditions: RPMI-8226, 48 h; outline: as §2
[9] = system: HCT-116; assay: Cytotoxicity against human HCT116 cells after 48 hrs by SRB assay; conditions: HCT-116, 48 h; outline: as §2
[10] = system: A549; assay: Cytotoxicity against human A549/ATCC cells after 48 hrs by SRB assay; conditions: A549, 48 h; for CC50: read-out: LC50 (the source's name); outline: as §2
[11] = system: SK-MEL-5; assay: Cytotoxicity against human SK-MEL-5 cells after 48 hrs by SRB assay; conditions: SK-MEL-5, 48 h; outline: as §2
[12] = system: OVCAR-4; assay: Cytotoxicity against human OVCAR4 cells after 48 hrs by SRB assay; conditions: OVCAR-4, 48 h; outline: as §2
[13] = system: HOP-62; assay: Cytotoxicity against human HOP62 cells after 48 hrs by SRB assay; conditions: HOP-62, 48 h; outline: as §2
[14] = system: UACC-62; assay: Cytotoxicity against human UACC62 cells after 48 hrs by SRB assay; conditions: UACC-62, 48 h; for CC50: read-out: LC50 (the source's name); outline: as §1
[15] = system: PC-3; assay: Cytotoxicity against human PC3 cells after 48 hrs by SRB assay; conditions: PC-3, 48 h; outline: as §2
[16] = system: CCRF-CEM; assay: Cytotoxicity against human CCRF-CEM cells after 48 hrs by SRB assay; outline: as §2
[17] = system: SN12C; assay: Cytotoxicity against human SN12C cells after 48 hrs by SRB assay; outline: as §2
[18] = system: SNB-19; assay: Cytotoxicity against human SNB19 cells after 48 hrs by SRB assay; conditions: SNB-19, 48 h; outline: as §1
[19] = system: SK-MEL-2; assay: Cytotoxicity against human SK-MEL-2 cells after 48 hrs by SRB assay; conditions: SK-MEL-2, 48 h; outline: as §2
[20] = system: OVCAR-3; assay: Cytotoxicity against human OVCAR3 cells after 48 hrs by SRB assay; conditions: OVCAR-3, 48 h; outline: as §2
[21] = system: HCC 2998; assay: Cytotoxicity against human HCC2998 cells after 48 hrs by SRB assay; conditions: HCC 2998, 48 h; outline: as §2
[22] = system: UACC-257; assay: Cytotoxicity against human UACC257 cells after 48 hrs by SRB assay; conditions: UACC-257, 48 h; outline: as §1
[23] = system: NCI-H23; assay: Cytotoxicity against human NCI-H23 cells after 48 hrs by SRB assay; conditions: NCI-H23, 48 h; for CC50: read-out: LC50 (the source's name); outline: as §2
[24] = system: SNB-75; assay: Cytotoxicity against human SNB75 cells after 48 hrs by SRB assay; conditions: SNB-75, 48 h; outline: as §1
[25] = system: LOX IMVI; assay: Cytotoxicity against human LOXIMVI cells after 48 hrs by SRB assay; outline: as §2
[26] = system: SK-MEL-28; assay: Cytotoxicity against human SK-MEL-28 cells after 48 hrs by SRB assay; conditions: SK-MEL-28, 48 h; for CC50: read-out: LC50 (the source's name); outline: as §2
[27] = system: MDA-MB-435; assay: Cytotoxicity against human MDA-MB-435 cells after 48 hrs by SRB assay; conditions: MDA-MB-435, 48 h; outline: as §2
[28] = system: 786-0; assay: Cytotoxicity against human 786-0 cells after 48 hrs by SRB assay; conditions: 786-0, 48 h; outline: as §2
[29] = system: DU-145; assay: Cytotoxicity against human DU145 cells after 48 hrs by SRB assay; conditions: DU-145, 48 h; outline: as §2
[30] = system: NCI-H522; assay: Cytotoxicity against human NCI-H522 cells after 48 hrs by SRB assay; conditions: NCI-H522, 48 h; for CC50: read-out: LC50 (the source's name); outline: as §2
[31] = system: MOLT-4; assay: Cytotoxicity against human MOLT4 cells after 48 hrs by SRB assay; conditions: MOLT-4, 48 h; outline: as §2
[32] = system: A498; assay: Cytotoxicity against human A498 cells after 48 hrs by SRB assay; conditions: A498, 48 h; for CC50: read-out: LC50 (the source's name); outline: as §2
[33] = system: NCI-H226; assay: Cytotoxicity against human NCI-H226 cells after 48 hrs by SRB assay; conditions: NCI-H226, 48 h; outline: as §2
[34] = system: KM12; assay: Cytotoxicity against human KM12 cells after 48 hrs by SRB assay; conditions: KM12, 48 h; outline: as §2
[35] = system: Malme-3M; assay: Cytotoxicity against human MALME-3M cells after 48 hrs by SRB assay; outline: as §2

## COc1ccc(C2CC(c3cccc(Nc4ccnc5cc(Cl)ccc45)c3)=NN2C=O)cc1 (centres undefined)
[1]
  GI50: 0.53 µM
  LC50 (concentration giving 50% cell kill relative to time zero): > 100 µM
[2]
  GI50: 3.19 µM
  LC50 (concentration killing 50% of cells present at time zero): > 100 µM
[3]
  GI50: 0.45 µM
  LC50: 13.9 µM
[4]
  GI50: 0.32 µM
  LC50: > 100 µM
[5]
  GI50: > 100 µM
  LC50 (concentration killing 50% of cells): > 100 µM
[6]
  GI50: 0.85 µM
  LC50: > 100 µM
[7]
  GI50: 0.4 µM
  CC50: > 100 µM
[8]
  GI50: 16.7 µM
  LC50 (concentration killing 50% of cells): > 100 µM
[9]
  GI50: 0.38 µM
  LC50: 38.1 µM
[10]
  GI50: 0.57 µM
  CC50: > 100 µM
[11]
  GI50: 0.41 µM
  LC50 (concentration killing 50% of cells present at time zero): > 100 µM
[12]
  GI50: 0.89 µM
  LC50: > 100 µM
[13]
  GI50: 0.66 µM
  LC50 (50% lethal concentration): > 100 µM
[14]
  GI50: 0.67 µM
  CC50: > 100 µM
[15]
  GI50: 0.85 µM
  LC50: > 100 µM
[16]
  GI50: 0.68 µM
  LC50 (concentration killing 50% of cells relative to time zero): > 100 µM
[17]
  GI50: 0.78 µM
  LC50 (50% net cell kill relative to time zero): > 100 µM
[18]
  GI50: 0.87 µM
  LC50: > 100 µM
[19]
  GI50: 0.49 µM
  LC50: > 100 µM
[20]
  GI50: 0.47 µM
  LC50: 77.4 µM
[21]
  GI50: 1.32 µM
  LC50: > 100 µM
[22]
  LC50: > 100 µM
[23]
  GI50: 0.95 µM
  CC50: > 100 µM
[24]
  GI50: 0.33 µM
  LC50 (50% net cell kill): > 100 µM
[25]
  GI50: 0.58 µM
  LC50: 6.7 µM
[26]
  GI50: 0.96 µM
  CC50: > 100 µM
[27]
  GI50: 0.14 µM
  LC50: > 100 µM
[28]
  GI50: 0.53 µM
  LC50: > 100 µM
[29]
  GI50: 1.35 µM
  LC50 (concentration killing 50% of cells): > 100 µM
[30]
  GI50: 0.3 µM
  CC50: > 100 µM
[31]
  GI50: 0.49 µM
  LC50: > 100 µM
[32]
  GI50: 0.26 µM
  CC50: > 100 µM
[33]
  GI50: 41.6 µM
  LC50 (50% lethal concentration): > 100 µM
[34]
  GI50: 0.44 µM
  LC50 (concentration killing 50% of cells): > 100 µM
[35]
  GI50: 0.74 µM
  LC50: > 100 µM

## COc1cc(C2CC(c3cccc(Nc4ccnc5cc(Cl)ccc45)c3)=NN2C=O)cc(OC)c1OC (centres undefined)
[1]
  GI50: 0.65 µM
  LC50 (concentration giving 50% cell kill relative to time zero): 69.3 µM
[2]
  GI50: 1.6 µM
  LC50 (concentration killing 50% of cells present at time zero): > 100 µM
[3]
  GI50: 0.64 µM
  LC50: > 100 µM
[4]
  GI50: 0.38 µM
  LC50: > 100 µM
[5]
  GI50: 2.75 µM
  LC50 (concentration killing 50% of cells): > 100 µM
[6]
  GI50: 1.3 µM
  LC50: > 100 µM
[7]
  GI50: 0.35 µM
  CC50: 57.5 µM
[8]
  GI50: 8.83 µM
  LC50 (concentration killing 50% of cells): > 100 µM
[9]
  GI50: 0.4 µM
  LC50: 6.71 µM
[10]
  GI50: 0.66 µM
  CC50: > 100 µM
[11]
  GI50: 0.42 µM
  LC50 (concentration killing 50% of cells present at time zero): 23.5 µM
[12]
  GI50: 1.13 µM
  LC50: > 100 µM
[13]
  GI50: 1.12 µM
  LC50 (50% lethal concentration): 66.5 µM
[14]
  GI50: 0.72 µM
  CC50: 84 µM
[15]
  GI50: 1.46 µM
  LC50: > 100 µM
[16]
  GI50: 0.65 µM
  LC50 (concentration killing 50% of cells relative to time zero): > 100 µM
[17]
  GI50: 0.78 µM
  LC50 (50% net cell kill relative to time zero): > 100 µM
[18]
  GI50: 3.42 µM
  LC50: > 100 µM
[19]
  GI50: 0.73 µM
  LC50: 50.1 µM
[20]
  GI50: 0.52 µM
  LC50: 6.06 µM
[21]
  GI50: 2.16 µM
  LC50: > 100 µM
[22]
  GI50: 1.4 µM
  LC50: > 100 µM
[23]
  GI50: 1.38 µM
  CC50: > 100 µM
[24]
  GI50: 0.38 µM
  LC50 (50% net cell kill): 51 µM
[25]
  GI50: 0.71 µM
  LC50: > 100 µM
[26]
  GI50: 1.02 µM
  CC50: 97.1 µM
[27]
  GI50: 0.22 µM
  LC50: > 100 µM
[28]
  GI50: 0.84 µM
  LC50: 76.3 µM
[29]
  GI50: 2.68 µM
  LC50 (concentration killing 50% of cells): > 100 µM
[30]
  GI50: 0.75 µM
  CC50: > 100 µM
[31]
  GI50: 0.59 µM
  LC50: > 100 µM
[32]
  GI50: 0.29 µM
  CC50: > 100 µM
[33]
  GI50: 2.2 µM
  LC50 (50% lethal concentration): > 100 µM
[34]
  GI50: 0.5 µM
  LC50 (concentration killing 50% of cells): > 100 µM
[35]
  GI50: 0.81 µM
  LC50: > 100 µM
